Results taken from ChEMBL document CHEMBL2429711, “[(11)C]MK-4232: The First Positron Emission Tomography Tracer for the Calcitonin Gene-Related Peptide Receptor” (ACS Med Chem Lett, 2013).

What was measured:
[1] = Ratio of AUC in rhesus monkey CSF to AUC in rhesus monkey plasma; format: ADME, Macaca mulatta
Method in brief: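 Cisterna magna-ported rhesus monkeys dosed; CSF AUC divided by plasma AUC.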

[2] = Fraction unbound in monkey plasma by equillibrium dialysis method; format: ADME, cell-free, Macaca mulatta; conditions: rhesus monkey
Method in brief: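 Plasma unbound fraction by equilibrium dialysis.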

[3] = biological target: MDR1 (ABCB1) (Homo sapiens, UniProt P08183); assay: Efflux ratio of human MDR1-mediated drug transport from basolateral to apical side over apical to basolateral side in pig LLC cells expressing human MDR1 at 5 uM; format: ADME, cell-based; conditions: LLC-PK1
Chain of MDR1 (ABCB1) (P08183 whole entry): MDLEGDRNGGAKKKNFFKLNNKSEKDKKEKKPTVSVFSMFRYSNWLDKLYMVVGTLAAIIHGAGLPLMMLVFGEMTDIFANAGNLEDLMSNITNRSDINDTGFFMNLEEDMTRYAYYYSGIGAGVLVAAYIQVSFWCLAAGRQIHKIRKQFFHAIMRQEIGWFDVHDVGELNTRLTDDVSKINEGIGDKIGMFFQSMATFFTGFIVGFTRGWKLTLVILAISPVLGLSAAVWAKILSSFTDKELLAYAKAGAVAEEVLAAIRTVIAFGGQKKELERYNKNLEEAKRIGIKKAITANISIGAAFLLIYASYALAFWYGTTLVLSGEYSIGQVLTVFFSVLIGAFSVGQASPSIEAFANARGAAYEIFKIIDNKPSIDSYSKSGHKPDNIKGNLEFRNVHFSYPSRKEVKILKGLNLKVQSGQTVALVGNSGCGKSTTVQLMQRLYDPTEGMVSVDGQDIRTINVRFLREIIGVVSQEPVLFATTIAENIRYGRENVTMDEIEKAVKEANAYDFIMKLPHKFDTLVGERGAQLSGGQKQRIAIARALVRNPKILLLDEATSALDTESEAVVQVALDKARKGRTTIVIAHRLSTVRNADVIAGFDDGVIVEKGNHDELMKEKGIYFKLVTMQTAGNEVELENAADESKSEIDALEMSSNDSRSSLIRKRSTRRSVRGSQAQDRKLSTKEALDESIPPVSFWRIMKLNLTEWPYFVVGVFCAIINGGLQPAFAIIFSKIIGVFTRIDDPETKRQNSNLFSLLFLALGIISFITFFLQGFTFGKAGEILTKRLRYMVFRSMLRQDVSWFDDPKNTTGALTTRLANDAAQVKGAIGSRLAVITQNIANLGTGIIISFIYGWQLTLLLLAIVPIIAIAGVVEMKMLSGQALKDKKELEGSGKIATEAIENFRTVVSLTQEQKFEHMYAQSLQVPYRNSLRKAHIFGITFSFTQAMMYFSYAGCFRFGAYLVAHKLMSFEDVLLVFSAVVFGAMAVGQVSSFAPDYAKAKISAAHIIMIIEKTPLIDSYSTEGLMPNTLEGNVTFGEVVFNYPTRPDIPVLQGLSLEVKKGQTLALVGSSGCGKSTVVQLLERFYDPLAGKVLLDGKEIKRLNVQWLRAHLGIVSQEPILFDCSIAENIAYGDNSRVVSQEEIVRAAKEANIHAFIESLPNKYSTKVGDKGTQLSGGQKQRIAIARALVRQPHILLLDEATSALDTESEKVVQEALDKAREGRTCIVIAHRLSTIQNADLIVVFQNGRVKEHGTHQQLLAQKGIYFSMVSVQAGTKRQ
Method in brief: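 P-gp transport ratio BA/AB in LLC-MDR1 cells, test compound at 5 μM.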

[4] = Drug uptake in iv dosed rhesus monkey cerebellum after 80 mins; format: ADME, organism-based, Macaca mulatta; conditions: in vivo
Method in brief: (§1)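 Anesthetized rhesus monkeys given [11C]-tracer i.v.; PET specific uptake value (SUV) read in cerebellum or white matter at 80 min postdose.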

[5] = biological target: T1, Calcitonin gene-related peptide type 1 receptor (Homo sapiens, UniProt O60894+Q16602); assay: Displacement of [125I]-hCGRP from human CGRP receptor expressed in HEK293 cells; format: cell-based
T1 sequence (Q16602 whole entry, one chain of several): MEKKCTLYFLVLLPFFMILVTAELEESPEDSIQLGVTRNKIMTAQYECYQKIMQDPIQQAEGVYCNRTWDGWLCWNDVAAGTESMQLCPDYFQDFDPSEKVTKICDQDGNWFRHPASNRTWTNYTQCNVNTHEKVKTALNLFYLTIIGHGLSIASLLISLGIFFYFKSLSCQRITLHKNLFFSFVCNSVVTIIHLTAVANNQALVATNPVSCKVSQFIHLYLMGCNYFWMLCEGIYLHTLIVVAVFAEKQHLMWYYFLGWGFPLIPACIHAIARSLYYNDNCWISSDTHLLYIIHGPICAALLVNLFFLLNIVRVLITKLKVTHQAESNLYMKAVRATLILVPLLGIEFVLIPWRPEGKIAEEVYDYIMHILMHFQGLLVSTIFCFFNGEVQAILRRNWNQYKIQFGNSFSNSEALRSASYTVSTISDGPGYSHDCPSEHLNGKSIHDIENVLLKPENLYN
Method in brief: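 Ki for inhibition of 125I-hCGRP binding; membranes from HEK293 cells stably expressing human CLR/RAMP1; replicate number given per value.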

[6] = tested on: CGRP receptor (Macaca mulatta); assay: Ratio of drug uptake in iv dosed rhesus monkey cerebellum to drug uptake in iv dosed rhesus monkey white matter; conditions: in vivo
[7] = Lipophilicity, log D of the compound at pH 7.0 by HPLC analysis; format: physicochemical; conditions: buffer
Method in brief: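 logD measured by HPLC at pH 7.0.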

[8] = Drug uptake in iv dosed rhesus monkey white matter after 80 mins; format: ADME, organism-based, Macaca mulatta; conditions: in vivo; method in brief: as §1
[9] = Apparent passive permeability across pig LLC-PK1 cells; format: ADME, cell-based, Sus scrofa
Method in brief: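 Permeability measured in control LLC-PK1 cells.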

[10] = biological target: Calcitonin gene-related peptide type 1 receptor (Homo sapiens) (UniProt Q16602); assay: Ratio of Bmax to Ki for human CGRP receptor expressed in HEK293 cells; format: cell-based
Chain of Calcitonin gene-related peptide type 1 receptor (Homo sapiens) (Q16602 whole entry): as the sequence (Q16602 whole entry, one chain of several) above

[11] = organism: Macaca mulatta; assay: Binding affinity to rhesus monkey cerebellum CGRP receptor; format: tissue-based
[12] = Fraction unbound in rhesus monkey CSF; format: ADME, Macaca mulatta, Cerebrospinal fluid
[13] = Binding affinity to rhesus monkey CGRP receptor by radioligand binding assay; set-up: species or system Macaca mulatta
[14] = biological target: T1, Calcitonin gene-related peptide type 1 receptor; assay: Antagonist activity at CGRP receptor (unknown origin) by cell based cAMP assay in presence of human serum; format: functional
Method in brief: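 cAMP functional antagonism measured with 50% human serum added.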

[15] = biological target: Calcitonin gene-related peptide type 1 receptor (Homo sapiens) (UniProt Q16602); assay: Ratio of IC50 for CGRP receptor (unknown origin) to IC50 for CGRP receptor (unknown origin) in presence of human serum
[16] = biological target: T1, Calcitonin gene-related peptide type 1 receptor; assay: Antagonist activity at CGRP receptor (unknown origin) by cell based cAMP assay; format: functional

Structure (SMILES) | Ratio AUC [1] [%] | fraction unbound [2] | efflux ratio at 5 µM [3] | SUV [4] | Ki [5] [nM] | Ratio [6] | logD [7] | SUV [8] | Papp [9] [×10⁻⁶ cm/s] | Ratio [10] | Bmax [11] [nM] | fraction unbound [12] | Ki [13] [nM] | IC50 [14] [nM] | Ratio IC50 [15] | IC50 [16] [nM]
O=C(N[C@@H]1CC[C@@H](c2cccc(F)c2F)CN(CC(F)(F)F)C1=O)N1CCC(n2c(=O)[nH]c3ncccc32)CC1 [TELCAGEPANT] | 1.3 | 0.038 | 24 |  |  |  |  |  |  |  |  |  |  |  |  | 
CN1C[C@@](C)(c2cc(F)cc(F)c2)N(CC#Cc2ccc3c(c2)C[C@@]2(C3)C(=O)Nc3ncccc32)C(=O)C12CCCC2 | 0.99 | 0.008 |  | 1.1 | 0.11 | 1.6 | 4.11 | 0.7 |  |  |  |  |  |  |  | 
CN1C[C@@](C)(c2cc(F)cc(F)c2)N(CCCc2cnc3c(c2)C[C@@]2(C3)C(=O)Nc3ncccc32)C(=O)C12CCCC2 |  | 0.061 | 1.8 | 1 | 0.045 | 1.7 | 3.16 | 0.6 | 23 |  |  |  |  |  |  | 
O=C(CN1C(=O)C2(CCCC2)NC[C@H]1c1cc(F)cc(F)c1)Nc1ccc2c(c1)C[C@@]1(C2)C(=O)Nc2ncccc21 [MK3207] | 2.9 |  | 25 |  |  |  | 2.35 |  | 28 | > 1000 | 24 |  |  |  |  | 
CN1C[C@@](C)(c2cc(F)cc(F)c2)N(CC(=O)Nc2ccc3c(c2)C[C@@]2(C3)C(=O)Nc3ncccc32)C(=O)C12CCCC2 | 3.12 | 0.043 | 1.7 | 1.7 | 0.046 | 2 | 3.39 | 0.9 | 25 |  |  |  | 0.033 | 0.39 | 4 | 0.097
CN1C[C@@](C)(c2cc(F)cc(F)c2)N(C/C=C/c2ccc3c(c2)C[C@@]2(C3)C(=O)Nc3ncccc32)C(=O)C12CCCC2 | 0.53 | 0.002 |  | 1 | 0.094 | 1.4 | 4.15 | 0.7 |  |  |  |  |  |  |  | 
C[C@@]1(c2cc(F)cc(F)c2)CNC2(CCCC2)C(=O)N1CC(=O)Nc1ccc2c(c1)C[C@@]1(C2)C(=O)Nc2ncccc21 | 6.61 |  | 9.3 |  |  |  |  |  |  |  |  |  |  |  |  | 
CN1C[C@@](C)(c2cc(F)cc(F)c2)N(CCCc2ccc3c(c2)C[C@@]2(C3)C(=O)Nc3ncccc32)C(=O)C12CCCC2 |  | 0.002 |  | 0.8 | 0.5 | 1.3 | 4.33 | 0.6 |  |  |  |  |  |  |  | 
CN1C[C@@](C)(c2cc(F)cc(F)c2)N(CC(=O)Nc2ccc3c(c2)C[C@@]2(C3)C(=O)Nc3ncccc32)C(=O)C1(C)C | 4.79 | 0.117 | 2.8 | 1.2 | 0.056 | 1.7 |  | 0.7 | 29 |  |  | 0.4 |  |  |  | 
CC1(C)NC[C@@](C)(c2cc(F)cc(F)c2)N(CC(=O)Nc2ccc3c(c2)C[C@@]2(C3)C(=O)Nc3ncccc32)C1=O |  | 0.333 | 20 |  | 0.11 |  |  |  |  |  |  |  |  |  |  | 

More lines, now with the values ahead:

Ratio AUC [1] [%] | fraction unbound [2] | efflux ratio at 5 µM [3] | SUV [4] | Ki [5] [nM] | Ratio [6] | logD [7] | SUV [8] | Papp [9] [×10⁻⁶ cm/s] | Ratio [10] | Bmax [11] [nM] | fraction unbound [12] | Ki [13] [nM] | IC50 [14] [nM] | Ratio IC50 [15] | IC50 [16] [nM] | Structure (SMILES)
 |  | 14 |  | 0.017 |  |  |  |  |  |  |  |  |  |  |  | CN1C[C@@](C)(c2cc(F)cc(F)c2)N(CC(=O)Nc2cnc3c(c2)C[C@@]2(C3)C(=O)Nc3ncccc32)C(=O)C12CCCC2
 | 0.205 |  | 0.7 | 0.022 |  |  | 0.5 | 27 |  |  |  |  |  |  |  | CN1C[C@@H](c2cc(F)cc(F)c2)N(CC(=O)Nc2ccc3c(c2)C[C@@]2(C3)C(=O)Nc3ncccc32)C(=O)C1(C)C
4.35 | 0.429 | 33 |  | 0.034 |  |  |  |  |  |  | 0.1 |  |  |  |  | CC1(C)NC[C@@H](c2cc(F)cc(F)c2)N(CC(=O)Nc2ccc3c(c2)C[C@@]2(C3)C(=O)Nc3ncccc32)C1=O
2.64 | 0.031 | 1.5 | 1.3 | 0.019 | 1.9 | 3.41 | 0.7 | 17 |  |  |  |  |  |  |  | CN1C[C@@](C)(c2cc(F)cc(F)c2)N(CC#Cc2cnc3c(c2)C[C@@]2(C3)C(=O)Nc3ncccc32)C(=O)C12CCCC2
 | 0.051 | 2 | 1.2 | 0.021 | 1.7 | 3.36 | 0.7 | 21 |  |  |  |  |  |  |  | CN1C[C@@](C)(c2cc(F)cc(F)c2)N(C/C=C/c2cnc3c(c2)C[C@@]2(C3)C(=O)Nc3ncccc32)C(=O)C12CCCC2
